Compounds with a hit are over-represented: about 2.2% of the library has one in this group of screens.
NR2E3 ag-1 – activates human photoreceptor nuclear receptor NR2E3 | Q9Y5X4 | GST-NR2E3/biotin-RetCOR TR-FRET, 1536-well | inhibition of corepressor binding, % at 4.78 µM | hit rate 0.12% among 320,000;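 active = percent inhibition above the cutoff of mean plus 3 SD of all tested compounds, set per screening campaign, cut at about 20% in these data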
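Test system – NR2E3–RetCOR corepressor complex · Quantity – NR2E3 fusion 1.35 nM · Buffer or medium – Tris pH 7.5 · Incubation – Compound–protein incubation for 5 h at 4 °C · Technique – TR-FRET, Eu(K)-anti-GST donor, streptavidin-D2 acceptor, ex 340, em 617/671 nm · Evaluation – percent inhibition of 671/617 nm emission ratio versus biotin and DMSO controls · Plate – 1536-well format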
NR2E3 ag-2 – agonists of human NR2E3 nuclear receptor; hit rate 0.35% among 360,000; inhibition of corepressor binding, % at 3.98 µM; AID 602229; CHO-S Gal4-NCOR/VP16-NR2E3 two-hybrid, luciferase;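 active = inhibition above the mean of all tested compounds plus 3 SD, cut at about 70% in these data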;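 note: higher means lower luciferase signal from less NR2E3 corepressor binding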
GalR3 antagonist – antagonists of human GalR3. inhibition, % at 3 µM. hit rate 0.44% among 360,000. O60755. HEK293 GalR3-CNG cAMP membrane potential fluorescence; galR3 body fused to GalR1 C-terminus. AID 651719;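 active = inhibition above the screen-wide average plus 3 SD, cut at about 13% in these data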;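 note: forskolin and galanin both at EC90 stimulate the cells; cAMP rise reported by CNG channel membrane potential dye signal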
Target sequence (O60755 1-299 limits assumed): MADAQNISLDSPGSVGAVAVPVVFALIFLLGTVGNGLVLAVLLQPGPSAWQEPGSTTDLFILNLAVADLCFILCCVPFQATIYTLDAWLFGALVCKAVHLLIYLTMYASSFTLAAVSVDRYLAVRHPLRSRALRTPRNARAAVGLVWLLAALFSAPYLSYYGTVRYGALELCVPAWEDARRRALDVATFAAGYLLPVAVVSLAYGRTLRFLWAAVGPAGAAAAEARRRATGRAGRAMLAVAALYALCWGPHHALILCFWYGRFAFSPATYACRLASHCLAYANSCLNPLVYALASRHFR
SMARCA2 activ – increases SMARCA2 function in MMTV reporter cells | MG213 cells, MMTV-luciferase reporter, dexamethasone, overnight | activation, % at 9.1 µM | hit rate 1% among 370,000 | AID 652017; in the data active = activation above about 7.8%
COUP-TFII inh – inhibitors of human COUP-TFII (NR2F2); P24468; HEK293T NGFI-A luciferase reporter, luminescence; inhibition, % at 8.6 µM; hit rate 0.7% among 370,000; AID 686940;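 active = inhibition above a per-plate cutoff, mean inhibition of test wells between control levels plus 3 SD, cut at about 38% in these data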;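 note: cells cotransfected with COUP-TFII expression vector driving the NGFI-A reporter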
Target sequence (P24468 whole entry, looked up): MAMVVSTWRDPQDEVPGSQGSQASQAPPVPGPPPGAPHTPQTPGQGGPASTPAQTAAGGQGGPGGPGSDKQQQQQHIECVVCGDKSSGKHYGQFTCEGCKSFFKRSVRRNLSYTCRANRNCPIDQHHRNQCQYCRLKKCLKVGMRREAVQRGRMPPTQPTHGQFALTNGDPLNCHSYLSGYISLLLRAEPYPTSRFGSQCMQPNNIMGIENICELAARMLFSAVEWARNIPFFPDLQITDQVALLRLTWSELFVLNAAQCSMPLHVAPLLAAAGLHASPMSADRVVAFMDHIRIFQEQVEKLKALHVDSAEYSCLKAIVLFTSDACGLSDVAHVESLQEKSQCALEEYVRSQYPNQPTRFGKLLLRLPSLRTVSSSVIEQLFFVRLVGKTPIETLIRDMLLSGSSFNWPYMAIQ
NR2E3 ag confirm – confirmation of human NR2E3 agonists. shares compounds with NR2E3 ag-2. CHO-S mammalian two-hybrid NR2E3-NCOR, luciferase luminescence. inhibition, % at 3.98 µM. hit rate 51% among 2,300. AID 624378;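 active = average inhibition above a cutoff equal to the mean inhibition of all tested compounds plus one SD, cut at about 70% in these data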
VP16 counter – counter-screen for NR2E3 agonists: GAL4-VP16 reporter inhibitors. shares compounds with NR2E3 ag-2. CHO-S GAL4-VP16 luciferase reporter, luminescence. inhibition, % at 3.98 µM. hit rate 29% among 2,300. AID 624379;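 active = mean inhibition above a cutoff equal to the average over all tested compounds plus one standard deviation, cut at about 70% in these data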;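 note: luciferase from a UAS reporter driven by GAL4-VP16 transactivation; higher means less reporter light so more repression of VP16 activity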
GalR3 antag conf – confirmation of human galanin receptor 3 antagonists | shares compounds with GalR3 antagonist | HEK293 GalR3 CNG cAMP biosensor, membrane potential fluorescence; galR3 fused to GalR1 carboxy tail; challenged with forskolin and galanin at EC90 | inhibition, % at 3 µM | hit rate 59% among 1,600;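 active = inhibition above the primary screen's cutoff, the mean inhibition of all screened compounds plus 3 SD, cut at about 13% in these data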
HEK-CNG parental – counter-screen for GalR3 antagonists: nonspecific agonists in parental HEK-CNG cells; shares compounds with GalR3 antagonist; HEK293-CNG parental cells, cAMP membrane potential fluorescence; normalised: DMSO wells 0%, forskolin wells 100%; activation, % at 3 µM; hit rate 10% among 1,600; AID 652268; in the data active = activation above about 1.3%
Gal4-VP16 ctr – VP16 inhibition counter-screen for COUP-TFII. hit rate 25% among 2,500. inhibition, % at 8.5 µM. shares compounds with COUP-TFII inh. HEK293 Gal4-VP16 luciferase reporter, luminescence; in the data active = inhibition above about 13%
COUP-TFII conf – COUP-TFII (NR2F2) inhibition, confirmation assay; AID 687008; hit rate 45% among 2,500; inhibition, % at 8.5 µM; shares compounds with COUP-TFII inh; HEK293 NGFI-A luciferase reporter, luminescence;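 active = mean inhibition over three repeats above a set limit taken from the earlier primary screen, cut at about 38% in these data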
Numbers stand for hits; – = inactive; · = no result shown.

SMILES | NR2E3 ag-1 | NR2E3 ag-2 | GalR3 antagonist | SMARCA2 activ | COUP-TFII inh | NR2E3 ag confirm | VP16 counter | Gal4-VP16 ctr | COUP-TFII conf | others
CN1C(=O)c2cc(NC(=O)c3ccc(F)cc3)ccc2OC[C@H]2O[C@H](CC(=O)NC3CCC3)CC[C@H]21 | · | · | · | – | – | · | · | · | ·
COc1ccc(CN(C)Cc2nc(Cc3cccc(F)c3)no2)c2cccnc12 | – | 80.4 | – | – | 60.4 | 92.4 | 80.7 | – | 47.4
CC(=O)Nc1ccc(SCC(=O)c2cc(C)n(-c3ccccc3F)c2C)cc1 | – | – | – | – | 67 | – | – | 35 | 64
CCC(c1nnnn1-c1ccc2c(c1)OCCO2)N1CCN(c2ccc(F)cc2)CC1 (centres undefined) | · | – | · | · | · | – | – | · | ·
Clc1ccc(-c2noc(CSc3nnc(-c4ccncc4)n3-c3ccccc3)n2)cc1 | – | – | – | – | 65 | – | – | – | –
CC1Sc2ccc(S(=O)(=O)N3CCC(C(=O)Nc4ccc(Cl)cc4)CC3)cc2NC1=O (centres undefined) | – | 103 | – | – | 66 | 94 | 75 | 16 | 73
COc1ccc(CCNc2ncnc3c2oc2ccccc23)cc1OC | – | 89.7 | – | – | 76.0 | 96.7 | 86.5 | – | 72.5
Cc1oc(-c2ccc3c(c2)OCCO3)cc1C(=O)O | – | – | – | – | 52.0 | – | – | – | –
Cc1cc(C(=O)COC(=O)c2ccccc2O)c(C)n1CC1CCCO1 (centres undefined) | – | 94.9 | – | – | 96.6 | 88.6 | 79.9 | 89.4 | 105.4
CC(C)CCCCCCCCCCCCC(=O)NCC(=O)NC1C(C)OC(Nc2ncnc3nc[nH]c23)C(O)C1O (centres undefined) | · | 72.5 | – | – | 77.5 | 98.1 | 97.0 | 14.4 | 81.7
CC1CCCC=CC2CC(OC(=O)CN(C)C)CC2C(O)C=CC(=O)O1 (centres undefined) | · | – | – | – | 51 | 98 | – | 16 | –
C/C(CC1CC(C)(C)OC1=O)=N\NC(N)=S (centres undefined) | – | – | – | – | – | · | · | · | ·
COC(=O)c1cc(S(=O)(=O)N2CCCN(C(C)=O)CC2)cn1C | · | · | · | – | – | · | · | · | ·
Cc1ccc(CN2CC(N3CCN(CCO)CC3)CS2(=O)=O)cc1 (centres undefined) | · | – | – | – | – | · | · | · | ·
CCN(CC)c1ccc(/C=C/c2ccc3ccc(OC)cc3[n+]2CC)cc1 | – | – | – | – | 51.4 | 97.5 | 76.8 | 20.2 | 66.8
Fc1ccc(C(CCCn2nnc(-c3cccnc3)n2)c2ccc(F)cc2)cc1 | – | – | – | – | – | – | – | · | ·
CCOC(=O)c1c(C)[nH]c(C(=O)OCC(=O)Nc2sccc2C(N)=O)c1C | – | – | – | – | 52 | – | – | – | 45
CN(C)c1ccc(C=c2c3ccccc3n3c2cc(-c2ccccc2)[n+]3C)cc1 | · | 80 | – | – | 82 | 93 | – | 21 | 94
CCc1ccc(NC(=O)C2CCN(S(=O)(=O)c3ccc4c(c3)CC(C)N4C(C)=O)CC2)cc1 (centres undefined) | – | – | 38 | – | – | · | · | · | · | GalR3 antag conf=–;HEK-CNG parental=–
CC(C)n1cnc2c(N(C)c3cccc(Cl)c3)nc(N(CCO)CCO)nc21 | – | – | · | – | – | · | · | · | · | GalR3 antag conf=–;HEK-CNG parental=–
C/C(=N\O)c1ccco1 | – | – | · | – | – | · | · | · | · | GalR3 antag conf=–;HEK-CNG parental=–
C=CCN1C(=O)[C@@H](CC(=O)N2CCN(C(=O)C3CC3)CC2)[C@]2(C(=O)OC)CCCCC=C12 | · | · | · | – | – | · | · | · | ·
CCc1ccc(-c2nc(CSCC(=O)NCc3ccco3)c(C)o2)cc1 | · | 101 | – | – | 77 | 96 | 96 | – | –
CC(Oc1ccc(Br)cc1)C(=O)Nc1ccncc1 (centres undefined) | – | – | – | – | – | · | · | · | ·
COc1ccc(CN(C)c2ccc(S(=O)(=O)N3CCN(C)CC3)cc2[N+](=O)[O-])cc1OC | – | 94.5 | 102.7 | – | 69.6 | 95.9 | 84.8 | – | 67.2 | GalR3 antag conf=127.4;HEK-CNG parental=–
SMILES | NR2E3 ag-1 | NR2E3 ag-2 | GalR3 antagonist | SMARCA2 activ | COUP-TFII inh | NR2E3 ag confirm | VP16 counter | Gal4-VP16 ctr | COUP-TFII conf | others
COc1ccccc1OCc1nc2ccccc2[nH]1 | – | – | – | – | – | · | · | · | ·
Cc1ccc(NC(=O)C2CCN(S(=O)(=O)c3ccc(N4CCCC4=O)cc3)CC2)cc1Cl | – | 107 | – | – | 66 | 99 | 91 | – | 46
COc1cccc2c1C(=O)c1c(O)c3c(c(O)c1C2=O)CC(O)(C(C)=O)CC3OC1CC(N(C)C)C(O)C(C)O1 (centres undefined) | · | 88 | – | – | 53 | 100 | – | 15 | –
Cc1ccc(OCC(=O)c2cc(C)n(-c3ccccc3)c2C)c([N+](=O)[O-])n1 | – | 73.4 | – | – | 53.5 | – | – | – | –
CC1CCC2(CC1)NC(=O)N(CC(=O)Nc1ccc3c(c1)OCCCO3)C2=O (centres undefined) | – | – | – | – | – | · | · | · | ·
CC(=NNC(=S)Nc1ccccc1Cl)c1ccccn1 | · | 85.7 | – | – | 50.6 | – | – | – | –
Cc1cc(C)nc(SCC(=O)Nc2ccc(N3CCOCC3)c(Cl)c2)n1 | – | 73.7 | – | – | 41.9 | 88.6 | 79.2 | 17.8 | 40.1
O=C(CCCc1ccccc1)c1ccc2c(c1)OCCO2 | – | – | – | – | 84.8 | – | – | 48.9 | 89.5
COC(=O)[C@H](CC1(c2cn(S(=O)(=O)CC[Si](C)(C)C)c3ccccc23)C(=O)Nc2ccccc21)NC(=O)OC(C)(C)C (some centres undefined) | · | · | · | · | – | · | · | · | ·
CCc1ccc(C(=O)CSc2nc3ccccc3c(=O)[nH]2)cc1 | – | – | – | – | – | · | · | · | ·
CN(C)c1ccc(C=c2c3ccccc3n3c2c2c([n+]3C)CCCC2)cc1 | · | 96 | 81 | – | 88 | 100 | 91 | 28 | 82 | GalR3 antag conf=89;HEK-CNG parental=–
Cc1cc(C(=O)COC(=O)c2cccnc2Cl)c(C)n1CC1CCCO1 (centres undefined) | – | – | – | – | 62.7 | – | – | – | 55.5
C[C@@H]1[C@@H](Sc2ccccc2)CC(=O)O[C@@H]1c1ccc(-c2ccccc2)cc1 | – | – | – | – | – | · | · | · | ·
COC1=CC(=O)c2c(ccc3ncnc(N)c23)C1=O | · | 102 | – | – | 55 | 101 | 101 | 62 | 44
Cc1ccc(S(=O)(=O)N(C)C)cc1NC(=O)C(C)N(C)Cc1sccc1C (centres undefined) | – | – | – | – | – | – | – | · | ·
O=C(CCc1ccccc1)NC(=S)Nc1ccccc1[N+](=O)[O-] | – | – | – | – | – | · | · | · | ·

From PubChem BioAssay
